High-throughput results deposited in PubChem BioAssay by several laboratories.
This is a sample that favours compounds with a hit; in the whole collection about 3.8% have one here.
Lipid droplet: hepatic lipid droplet formation modulation | AML12 mouse hepatocytes, oleate lipid droplets, BODIPY imaging | inhibition, % at 6.5 µM | hit rate 0.4% among 240,000 | AID 1656;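 active means lipid droplet intensity inhibited by at least 50%, with more than 500 cells counted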
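material = mouse AML12 hepatocyte cell line, fixed after treatment | also added = 100 µM oleic acid challenge | doses = compound at 6.5 µM only | schedule = overnight exposure | technique = Image-based BODIPY and DAPI two-channel analysis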
HSF-1 act: increases HSF-1 driven luciferase reporter signal | NIH3T3-HGL HSF-1 luciferase reporter, MG132, 8 h; 100% = twice DMSO control signal | activation, % at 9 µM | hit rate 1.7% among 300,000 | AID 504408;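 active means mean replicate activation of at least 50% with a set share of replicates each reaching 50%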;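 further: 0% = median of the neutral control wells and 100% = twice that signal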
HSF1 inh: HSF1 inhibition; NIH3T3-HGL HSE-luciferase, MG132-induced, luminescence 8 h; active compounds read low; activity change, negative = inhibition, % at 7.5 µM (by protocol); hit rate 0.77% among 300,000;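 active means more than half of replicate wells show activity change below -50%, luminescence cut by over half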;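 further: luciferase reports HSF-1 transcriptional activity via heat shock element; 0% = median of DMSO wells and -100% = zero luminescence signal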
HSP90 refold inh: inhibitors of HSP90 luciferase refolding in rabbit reticulocyte lysate; luciferase refolding luminescence, 3 h; inhibition, % at 5.6 µM; hit rate 0.91% among 290,000; AID 1789;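 active means inhibition above the screen-wide mean plus 3 SD, computed separately per campaign, cut at about 16% in these data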;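 further: 0% = DMSO wells and 100% = 60 µM geldanamycin wells; inhibitors lower the luminescence because luciferase stays unfolded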
HCV NS3 hel inh: inhibitors of Hepatitis C virus NS3 helicase | NS3 helicase DNA unwinding, Cy5 molecular beacon fluorescence | inhibition, % at 10.9 µM | hit rate 0.56% among 290,000 | AID 1800;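 active means inhibition above the mean of all tested compounds plus 3 SD, set per campaign, cut at about 35% in these data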;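 further: 0% = DMSO wells and 100% = thioflavine S control wells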
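Material: hepatitis C virus NS3 helicase domain fragment enzyme; measured by: Cy5 fluorescence, 0 and 60 min reads; control set: DMSO and thioflavine S; incubation: 60 min unwinding reaction at 25 °C after ATP addition; read-out basis: % inhibition from 60/0 min fluorescence ratio, DMSO 0%, thioflavine S 100%; repeats: singlicate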
* = called active by the depositor; · = no result shown.

SMILES	Lipid droplet	HSF-1 act	HSF1 inh	HSP90 refold inh	HCV NS3 hel inh
O=C(Nc1ccc(N2CCOCC2)cc1)c1cc(-c2ccncc2)nc2ccccc12	5	-63	-52*	0	-8
CCOC(=O)C(=O)Nc1cc([N+](=O)[O-])ccc1C	-4	9	-5	-3	-4
COc1cccc(-c2nn(C)c3sc(C(=O)Nc4ccc5c(c4)OCCO5)cc23)c1	9	55*	34	2	-9
COc1ccccc1NS(=O)(=O)c1ccc(NC(=O)c2nc3nc(C)cc(C(F)F)n3n2)cc1	7	43	10	6	4
CC(=O)c1ccccc1N(C(=O)c1ccco1)C(C(=O)NC1CCCC1)c1ccc(C)cc1 (stereo not drawn)	-30	8	3	0	4
COC(=O)c1ccc(NC(=O)CSc2nnc(-c3ccccc3)n2C)cc1	9	-75	-67*	-3	-2
Cc1ccc2[nH]c(O)c(N=Nc3ccccc3C)c2c1	6	-71	-63*	-2	-3
N/C(=N\NC(=O)c1cccs1)c1cc2ccccc2oc1=O	-2	24	0	1	10
CCOc1ccc2c(c1)S/C(=C\c1cccs1)C(=O)N2	-1	-4	-1	8	5
COc1cc(C(=O)NNc2nc3cc4c(cc3s2)OCO4)cc(OC)c1OC	-1	62*	26	2	-13
O=C(NCCC1CCCCN1S(=O)(=O)c1ccc(F)cc1)C(=O)Nc1ccccc1F (stereo not drawn)	·	-75	-67*	·	·
Cc1nonc1OCCNc1ccc([N+](=O)[O-])cc1	8	4	-5	1	9
COC(=O)c1c(NC(=O)c2nn(C)cc2Cl)sc2c1CCCC2	20	58*	15	2	-7
Cc1cc(C)cc(N(CC(=O)Nc2ccc(Br)cc2)S(=O)(=O)c2c(C)[nH]c(=O)[nH]c2=O)c1	2	-71	-63*	-1	-2
COc1cccc(CSc2nc3ccccc3[nH]2)c1	0	112*	63	8	-6
Cc1ccc(N2CCN(C(=O)c3nn(C)c4c3CS(=O)(=O)c3ccccc3-4)CC2)c(C)c1	9	-6	-2	3	0
COc1ccc(C2c3c(ncn(CCCO)c3=N)Oc3ccc4ccccc4c32)cc1OC (stereo not drawn)	14	23	14	-3	-12
COc1ccc(C2Nc3cccc4cccc(c34)N2)cc1	-13	-6	4	7	6
O=C(Nc1ccccc1C(=O)NCCCN1CCOCC1)c1ccc(Cl)cc1	2	2	-5	-3	5
COc1ccc2c(c1)c(C(=O)CN1CCCCC1)c(C)n2C	·	72*	32	·	·
Cc1ccc(C(=O)NC2CCCCNC2=O)cc1 (stereo not drawn)	14	33	0	3	-12
CCOC(=O)c1c(C)n(-c2ccc(C)cc2)c2c(CC(C)=O)c(Br)c(OC)c(O)c12	15	65*	36	6	-1
CCCOC(c1ccccc1)(c1ccccc1)C(Oc1nc(C)cc(C)n1)C(=O)O (stereo not drawn)	3	0	-4	2	16
Cc1sc2ncn(CC(=O)NCC(=O)N3CCN(c4ccccc4F)CC3)c(=O)c2c1C	-3	-12	-3	0	8
Cc1nnsc1Sc1ccccc1	3	-1	-3	1	-1
SMILES	Lipid droplet	HSF-1 act	HSF1 inh	HSP90 refold inh	HCV NS3 hel inh
O=C1C=C(Nc2ccc(O)cc2)C(=O)c2ccccc21	-5	64*	58	11	2
Cc1ccc(-n2[nH]c3c4c(ccc3c2=O)C(=O)c2ccccc2C4=O)cc1	-5	23	0	1	10
O=c1oc2cc(O)ccc2cc1-c1ccccc1	-19	12	14	3	3
Cn1cc(C(=O)NCc2ccc(Cl)cc2)c(=O)c2cc(S(=O)(=O)N3CCOCC3)ccc21	-23	-6	-4	-2	-12
CN(C)c1ccc(/C=N/NC(=S)NCc2ccco2)cc1	22	24	11	3	-4
O=C(/C=C/c1ccc(Br)cc1)NC(=O)c1ccccc1O	44	161*	127	-2	8
C#CCOc1c(Cl)cc(C2C3=C(CCCC3=O)N(CC(=O)O)C3=C2C(=O)CCC3)cc1OC	0	14	16	-1	8
CCn1cnc2sc(C(=O)Nc3ccc4c(c3)OCO4)c(C)c2c1=O	-12	67*	33	0	-1
O=C(CN(Cc1ccccc1)S(=O)(=O)c1ccccc1)N/N=C/c1ccc([N+](=O)[O-])cc1	-6	6	5	-1	-2
CCc1nc2ccccc2n1Cc1ccccc1F	9	8	7	0	5
CCOC(=O)CCCNS(=O)(=O)c1c(C)ccc2nsnc12	-9	-91	-89*	2	-3
Cc1ccc(C2/C(=C(\O)c3cnn(-c4ccccc4)c3C)C(=O)C(=O)N2CCN(C)C)o1 (stereo not drawn)	7	66*	26	3	4
CCN(CC)c1ccc([N+](=O)[O-])cc1C(=O)N1CCOCC1	3	55*	8	8	10
c1ccc(COc2cccc(CN3CCc4ccccc4C3)c2)cc1	0	6	-5	0	-16
CC1CC(=O)Nc2cc([N+](=O)[O-])ccc2N1 (stereo not drawn)	-1	-92	-89*	4	2
COC(=O)C1(O)CC(CC(C)C)=NN1C(=O)c1ccccc1 (stereo not drawn)	-1	148*	99	-1	10
Cc1ccc(CNC(=O)COc2cc(O)c3c(c2)OC(C)(C)CC3=O)cc1	·	2	1	-6	-17
COCCN=c1scc(-c2ccco2)n1/N=C/c1ccc(O)c(O)c1O	14	·	·	1	21
CC(=O)Nc1ccc(Oc2sc(C(=O)c3ccccc3)c(N)c2C#N)cc1	·	87*	60	2	-16
Clc1cccc(-c2cc3nc4c(c(NCc5ccco5)n3n2)CCCC4)c1	·	58*	22	5	-23
Cc1cc2sc(NC(=O)c3ccco3)nc2cc1Cl	-5	66*	37	4	2
Cc1cc(C)c(OCC(=O)Nc2ccc(S(=O)(=O)N3CCCC3)cc2)c(C)c1	·	-10	4	·	·
CCn1nnc(NC(=O)c2sc3ccccc3c2Cl)n1	-17	74*	43	0	-3
COC(=O)C(NC(=O)CNS(=O)(=O)c1ccc(Br)cc1)c1ccccc1 (stereo not drawn)	-36	54*	19	4	1
CC(C)c1ccc(N(C(=O)c2csnn2)C(C(=O)NC(C)(C)C)c2ccncc2)cc1 (stereo not drawn)	·	66*	40	-2	5
NC(N)=NS(=O)(=O)c1ccc(NC(=S)NC(=O)c2ccncc2)cc1	12	15	-4	-4	1
CC(=Nc1ccccc1C(F)(F)F)c1ccncc1	-28	-1	-16	-2	3
